Consider 13 compounds from PubChem BioAssay.

SMILES strings stand for the structures. Activity calls are given as the source filed them.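 Rule for the calls, unless noted: active = NADPH fluorescence slope more negative than the mean of all samples by about 3 SD, 99.7% confidence; inactive = the rest.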

Experiment [1] in a line: inhibitors of TNFa-induced NFkB p65 translocation, primary screen, imaging, HUVEC, MLSMR starter and 10KST1 sets (AID 438;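 active = inhibition above 20% together with a positive visual image hit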;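 note: compound added about 3h40 before a 20 min TNFalpha stimulation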;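 for inhibition: signal is the nuclear over cytoplasmic p65 intensity ratio per well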). To be noted: HUVEC TNFa-induced p65 nuclear translocation; cell count: measured here: nuclei count (cytotoxicity indicator), at 2.08 µM; inhibition: at 2 µM, stronger effect = higher value, 0% TNFa-plus-vehicle, 100% no-TNFa wells.
Experiment [2] in a line: endothelial E-selectin expression blockers – imaging, HUVEC, immunofluorescence, MLSMR starter and 10KST1 sets, primary screen (AID 487;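 active = visually confirmed hit in the image check and inhibition above 20%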;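 for inhibition: signal is fraction of cell area covered by stained E-selectin grains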;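 for nuclei count: 100% = median nuclei count of all wells on the same plate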). To be noted: HUVEC TNFalpha-induced E-selectin immunofluorescence imaging, at 2 µM; inhibition: stronger effect = higher value; nuclei count: measured here: cell number, toxicity.
Experiment [3] in a line: Primary imaging screen for DUSP6 inhibitors that restore phospho-Erk in transfected HeLa cells, chemical complementation (AID 609;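 active = compounds giving at least 50% inhibition in the cell-based MKP-3 phosphatase rescue imaging test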;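 for inhibition: phospho-Erk level distribution per well compared with pooled transfected vehicle control wells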). To be noted: HeLa MKP-3 transfected, phospho-Erk imaging KS statistic, at 10 µM, cells stimulated with TPA for 15 min.
In experiment [4] the target is Dual specificity protein phosphatase 6 (Homo sapiens) (UniProt Q16828). Described as above. The following applies: HeLa MKP-3 transfected, phospho-Erk imaging KS statistic; at 10 µM; stronger effect = higher value; cells stimulated with TPA for 15 min.
Chain of Dual specificity protein phosphatase 6 (Homo sapiens) (Q16828 whole entry, looked up): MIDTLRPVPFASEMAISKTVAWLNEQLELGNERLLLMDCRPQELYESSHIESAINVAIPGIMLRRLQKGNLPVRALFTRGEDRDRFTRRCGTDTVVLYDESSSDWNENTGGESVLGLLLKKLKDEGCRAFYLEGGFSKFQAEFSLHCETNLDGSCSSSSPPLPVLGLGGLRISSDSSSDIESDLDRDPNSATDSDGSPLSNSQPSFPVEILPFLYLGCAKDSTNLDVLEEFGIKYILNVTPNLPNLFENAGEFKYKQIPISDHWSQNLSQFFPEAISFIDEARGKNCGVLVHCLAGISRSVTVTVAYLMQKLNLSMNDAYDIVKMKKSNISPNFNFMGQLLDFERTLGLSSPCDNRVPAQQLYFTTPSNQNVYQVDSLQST
For experiment [5], the target named is Voltage-gated potassium channel subunit beta-2 (Rattus norvegicus) (UniProt P62483). In words: inhibitors of rat Kvbeta2 reductase activity – biochemical, NADPH fluorescence, primary screen (AID 622;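 active = fluorescence slope higher than the sample average by over 3 SD, cut at about -0.22 in these data, passing the limit was not always enough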;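 note: slope of raw intensity against log time taken from 70 to 1610 s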). To be noted: recombinant KvBeta, 4-cyanobenzaldehyde reduction, at 10 µM, stronger effect = higher value.
Chain of Voltage-gated potassium channel subunit beta-2 (Rattus norvegicus) (P62483 whole entry, looked up): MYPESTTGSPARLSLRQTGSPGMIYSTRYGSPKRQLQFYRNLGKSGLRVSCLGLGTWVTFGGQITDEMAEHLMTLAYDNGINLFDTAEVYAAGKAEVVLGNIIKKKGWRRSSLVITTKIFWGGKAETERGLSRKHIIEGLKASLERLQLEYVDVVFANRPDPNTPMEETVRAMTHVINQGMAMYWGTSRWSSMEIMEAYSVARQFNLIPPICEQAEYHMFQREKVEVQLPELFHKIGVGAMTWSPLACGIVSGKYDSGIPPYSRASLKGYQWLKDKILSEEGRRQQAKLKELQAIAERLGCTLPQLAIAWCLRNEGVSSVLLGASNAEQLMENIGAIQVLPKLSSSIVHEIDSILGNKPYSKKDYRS
Experiment [6] shares this target. The experiment in a line: enhancers of rat Kvbeta2 NADPH turnover – biochemical, NADPH fluorescence, primary screen (AID 623).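 Note: fluorescence intensity change per second fitted from 20 to 320 s.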 To be noted: Recombinant KvBeta, NADPH fluorescence decrease slope, 10 min; at 10 µM; stronger effect = lower value.
Experiment [7] deals with Alpha-2C adrenergic receptor (Homo sapiens) (UniProt P18825). The experiment in a line: compounds altering alpha2C-coupled GIRK flux – cell-based, HEK293 alpha2C/GIRK1/2, thallium flux, primary screen (AID 624;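 active = fluorescence slope after compound addition differing from the mean of all screened samples at 99.7% confidence, in either direction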;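 note: slope of fluorescence ratio to pre-addition baseline per second over 15 to 24 s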). The following applies: thallium flux BTC fluorescence, at 10 µM, actives lie on both sides.
Chain of Alpha-2C adrenergic receptor (Homo sapiens) (P18825 whole entry, looked up): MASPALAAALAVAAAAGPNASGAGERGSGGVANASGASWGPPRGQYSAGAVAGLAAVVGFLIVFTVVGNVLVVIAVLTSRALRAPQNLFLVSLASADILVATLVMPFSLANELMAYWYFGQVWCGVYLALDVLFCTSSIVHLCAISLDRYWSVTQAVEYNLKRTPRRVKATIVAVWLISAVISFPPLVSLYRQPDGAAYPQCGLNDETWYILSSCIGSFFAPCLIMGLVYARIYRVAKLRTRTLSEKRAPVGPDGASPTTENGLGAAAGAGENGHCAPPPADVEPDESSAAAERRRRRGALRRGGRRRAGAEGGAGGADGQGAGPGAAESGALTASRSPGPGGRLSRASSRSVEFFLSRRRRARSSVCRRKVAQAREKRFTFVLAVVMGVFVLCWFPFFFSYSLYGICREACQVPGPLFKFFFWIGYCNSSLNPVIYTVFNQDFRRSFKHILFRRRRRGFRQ
Experiment [8] can be described thus: loss of swimming-algae plug formation – whole organism, Chlamydomonas reinhardtii, WT vs cilia-less mutant, absorbance, 96-well, primary screen (AID 463189;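 active = inhibition at or above 50% relative to wild type and mutant plate controls; inactive = inhibition below 50%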;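 note: 0% = wild type cc124 cells in DMSO and 100% = ciliumless bld1 mutant cells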). To be noted: Chlamydomonas reinhardtii gravitaxis, OD600 absorbance, 2 days; at 10 µM; stronger effect = higher value.
The nature of experiment [9]: inhibitors of larval lipid processing in zebrafish, primary screen, whole organism, PED6 fluorescence, gall bladder and intestine (AID 686;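 active = a full or partial loss of lipid-probe fluorescence in the fish gall bladder, intestine or both, judged by eye; inactive = no fluorescence loss, or compound toxic to the fish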;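 note: larvae 5 to 7 days old with five fish per well; signal comes from phospholipase A2 cleavage of quenched PED6 carried via bile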). To be noted: Zebrafish larvae PED6 lipid processing, fluorescence scoring; screened at 20 µM (by protocol). Put shortly: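 Incubation: overnight exposure of larvae to compound plus PED6 / Test system: live zebrafish larvae aged 5-7 days, whole organism / Amount: 5 larvae per well / Read-out basis: visual per-well fluorescence inhibition score / Signal: visual fluorescence microscopy scoring of gall bladder, gut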

[10] abbreviates: measured here: cell density z-score.
Setting [11] is: measured here: nuclear c-Myc green intensity z-score.
[12] abbreviates: measured here: nuclear pErk red intensity z-score, stronger effect = higher value.

For `O=C1C2ON(c3ccccc3)C(c3ccncc3)C2C(=O)N1c1ccc(Br)cc1` (stereo unspecified), the cell count in experiment [1] is 360. Also, the inhibition (commonly the relative decrease from the control value, in per cent) is -2.3% (inactive) in experiment [1], -22.2% (inactive) in experiment [2], 12.3% (inactive) in experiment [4] and 24.8% (inactive) in [8]. Also, the nuclei count in [2] was determined as 148%. In addition, the z-score in experiment [3] (setting [10]) is -0.515; in experiment [3] (setting [11]), -1.17; in experiment [3] (setting [12]), -0.44. The fluorescence slope in experiment [5] was -0.414 (inactive). Further, in experiment [6], the NADPH fluorescence slope was -0.000135 (inactive). For the same compound, in experiment [7], the slope is 0.00415 (inactive).

In the case of `CCC1(C)Cc2c(sc3c2c(=O)n(C)c2nnc(SCC(=O)c4ccc(Cl)cc4)n32)CO1` (stereo unspecified), the cell count in experiment [1] turned out to be 559. For the same compound, the inhibition in experiment [1] was -2.6% (inactive); in experiment [2], -61.6% (inactive); in [4], 9.82% (inactive); in experiment [8], -10.8% (inactive). The nuclei count in experiment [2] was 121%. The results for the z-score in experiment [3] (setting [10]), in experiment [3] (setting [11]) and in experiment [3] (setting [12]) were -1.48, 3.25 and -1.65, respectively. In experiment [5], the fluorescence slope was -0.37 (inactive). In [6], the NADPH fluorescence slope was 2e-05 (inactive). For the same compound, the slope in experiment [7] was 0.00685 (inactive). Also, the compound was called inactive in experiment [9].

In the case of `CNC(=O)Nc1cccc(NC(=O)NC)n1`, the cell count in [1] was 351. Further, the inhibition in experiment [1] was -2.8% (inactive); in [2] it was -90.3% (inactive); in experiment [4], 11.4% (inactive); in experiment [8], -3.2% (inactive). Further, the nuclei count in experiment [2] was 164%. In addition, the results for the z-score in [3] (setting [10]), in [3] (setting [11]) and in experiment [3] (setting [12]) were 0.612, 0.757 and -1.65, respectively. For the same compound, the fluorescence slope in [5] was -0.456 (inactive). Moreover, the NADPH fluorescence slope in experiment [6] is -0.000144 (inactive). In experiment [7], the slope is 0.00525 (inactive). The call in experiment [9] was inactive.

Turning to `COCCN(C(=O)Nc1ccccc1)c1ccccc1C`, the cell count in experiment [1] was determined as 443. For the same compound, the inhibition in experiment [1] was -5.7% (inactive); in experiment [2] it was -107% (inactive); in experiment [4] it was -3.95% (inactive); in experiment [8], -5.98% (inactive). For the same compound, the nuclei count in experiment [2] is 186%. Further, the z-score in experiment [3] (setting [10]) was -1.02; in [3] (setting [11]), -0.17; in experiment [3] (setting [12]), -0.3. Moreover, the fluorescence slope in [5] was -0.32 (inactive). Moreover, the NADPH fluorescence slope in experiment [6] is 6.1e-06 (inactive). Further, the slope in experiment [7] was 0.00472 (inactive). Besides, the call in [9] was inactive.

For the compound `COc1ccc(C(=O)Nc2nc(N)n(-c3ccccc3)n2)cc1OC`, the cell count in experiment [1] is 328. The inhibition was 11.6% (inactive) in [1], 8.6% (inactive) in experiment [2], -1.75% (inactive) in experiment [4] and 12.5% (inactive) in [8]. For the same compound, the nuclei count in [2] turned out to be 154%. Besides, the z-score in experiment [3] (setting [10]) is -1.01; in experiment [3] (setting [11]), 1.47; in [3] (setting [12]), 0.0402. The fluorescence slope in experiment [5] is -0.426 (inactive). Also, in [6], the NADPH fluorescence slope was -0.000152 (inactive). In addition, the slope in [7] was 0.00543 (inactive).

Turning to `S=c1[nH]nc(-c2ccccc2)n1Cc1ccccc1`, the cell count in experiment [1] was found to be 506. The inhibition in experiment [1] was 0% (inactive); in [2] it was -83.3% (inactive); in experiment [4] it was 7.48% (inactive); in experiment [8], -5.83% (inactive). Moreover, in [2], the nuclei count was determined as 170%. Also, the z-score in [3] (setting [10]) was 0.046; in experiment [3] (setting [11]), 1.63; in experiment [3] (setting [12]), -0.862. Moreover, the fluorescence slope in experiment [5] is -0.391 (inactive). Also, the NADPH fluorescence slope in experiment [6] was -9.1e-05 (inactive). Further, the slope in [7] was 0.00591 (inactive). The call in experiment [9] was inactive.

Regarding `COc1ccc(-c2cn3ccsc3n2)cc1`, in experiment [1], the cell count was 536. Besides, the inhibition in experiment [1] is -3% (inactive); in [2], -235% (inactive); in [4] it was -8.95% (inactive); in [8] it was -19.1% (inactive). Also, the nuclei count in [2] was 197%. Also, the z-score is -1.31 in experiment [3] (setting [10]), -1.4 in experiment [3] (setting [11]) and 1.15 in experiment [3] (setting [12]). Moreover, the fluorescence slope in experiment [5] was -0.478 (inactive). Moreover, the NADPH fluorescence slope in experiment [6] is -0.000227 (inactive). In experiment [7], the slope was 0.00481 (inactive). Moreover, the call in experiment [9] was inactive.

As for `COc1ccccc1C(=O)NC(=Nc1nc2ccccc2o1)NC(=O)c1ccccc1OC`, the cell count in [1] is 511. Also, the inhibition in experiment [1] is -2.8% (inactive); in experiment [2] it was 0.2% (inactive); in [4] it was -2.91% (inactive); in experiment [8], -7.36% (inactive). For the same compound, the nuclei count in [2] came to 100%. Moreover, the z-score is -1.24 in experiment [3] (setting [10]), -0.586 in experiment [3] (setting [11]) and 0.38 in [3] (setting [12]). Further, in experiment [5], the fluorescence slope is -0.572 (inactive). The NADPH fluorescence slope in experiment [6] was -9.6e-05 (inactive). In addition, the slope in experiment [7] was 0.0126 (inactive). In addition, the compound was called inactive in experiment [9].

For `COC(=O)CN(c1cc(OC)ccc1OC)S(=O)(=O)c1ccc(OC)c(OC)c1`, in experiment [1], the cell count worked out at 365. The inhibition was -5% (inactive) in experiment [1], -37.1% (inactive) in experiment [2], -2.59% (inactive) in experiment [4] and -0.193% (inactive) in experiment [8]. Also, the nuclei count in [2] was found to be 130%. In addition, the figures for the z-score in experiment [3] (setting [10]), in experiment [3] (setting [11]) and in experiment [3] (setting [12]) were -0.822, 0.297 and -0.958, respectively. Moreover, the fluorescence slope in experiment [5] was -0.417 (inactive). Further, in [6], the NADPH fluorescence slope is -0.000193 (inactive). In experiment [7], the slope is 0.00438 (inactive). The result in experiment [9] was inactive.

Regarding `Cc1ccc2[nH]c3c(c2c1)CN(C(=O)CN1CCN(c2ccccn2)CC1)CC3`, the cell count in experiment [1] was determined as 563. The inhibition in [1] was -9% (inactive); in [2] it was -69.3% (inactive); in experiment [4] it was 4.72% (inactive); in experiment [8] it was 10.4% (inactive). For the same compound, the nuclei count in experiment [2] was 144%. Further, the results for the z-score in [3] (setting [10]), in experiment [3] (setting [11]) and in [3] (setting [12]) were -1.22, -0.583 and -0.448, respectively. In experiment [5], the fluorescence slope is -0.453 (inactive). In [6], the NADPH fluorescence slope is -0.000143 (inactive). Moreover, the slope in experiment [7] is 0.00579 (inactive). The outcome in [9] was inactive.

As for `COc1ccc(C(=O)Cn2c(Br)nc3c2c(=O)n(C)c(=O)n3C)cc1OC`, in experiment [1], the cell count was 296. The inhibition in experiment [1] was -12.5% (inactive); in experiment [2], 28.7% (inactive); in [4] it was -1.75% (inactive); in [8], -16.3% (inactive). Also, the nuclei count in experiment [2] came to 116%. Moreover, the z-score was -1.61 in experiment [3] (setting [10]), 0.384 in experiment [3] (setting [11]) and -0.0762 in experiment [3] (setting [12]). Moreover, the fluorescence slope in experiment [5] is -0.471 (inactive). Besides, the NADPH fluorescence slope in [6] is -1.3e-05 (inactive). Besides, the slope in [7] is 0.00557 (inactive).

Take `COC(=O)c1cc(Br)c(=O)n(Cc2ccc3c(c2)OCO3)c1`: the cell count in [1] was 533. Moreover, the inhibition was 2.2% (inactive) in [1], -141% (inactive) in experiment [2], -14% (inactive) in experiment [4] and 110% (active) in experiment [8]. The same compound came in with a nuclei count in experiment [2] of 135%. Further, the z-score in experiment [3] (setting [10]) is 0.138; in [3] (setting [11]), 0.394; in experiment [3] (setting [12]) it was 1.32. The fluorescence slope in [5] was -0.501 (inactive). The NADPH fluorescence slope in experiment [6] was -4.4e-05 (inactive). Moreover, the slope in [7] was 0.00422 (inactive). Also, the compound was classed as inactive in experiment [9].

Consider `CCOC(=O)c1[nH]c2ccc(OC)cc2c1NC(=O)CN1CCN(c2ccccn2)CC1`, for which the cell count in experiment [1] amounted to 551. Also, the inhibition in [1] was -8.8% (inactive); in experiment [2], -2.8% (inactive); in experiment [4], -14% (inactive); in [8], -9.68% (inactive). This compound also displayed a nuclei count in experiment [2] of 157%. For the same compound, the z-score in [3] (setting [10]) was -0.126; in [3] (setting [11]), 0.554; in [3] (setting [12]), 1.04. Besides, in experiment [5], the fluorescence slope was -0.16 (inactive). In addition, in [6], the NADPH fluorescence slope is 2.2e-06 (inactive). For the same compound, the slope in [7] is 0.00466 (inactive). In [9], the call was inactive.
